According to ChEMBL document CHEMBL1127359, “Synthetic laminin-like peptides and pseudopeptides as potential antimetastatic agents” (1994):
Square brackets hold non-standard residues; d marks the D form. Peptide text beside a SMILES is read from it. Phe(4-NH2) = Nc1ccc(C[C@H](N)C(=O)O)cc1; Phe(4-F) = N[C@@H](Cc1ccc(F)cc1)C(=O)O

How the values were obtained:
Assay type in all cases: functional, cell-based
B16-F10 [1] = experiment: Antimetastatic activity against HT1080 and B16F10 cells in cell attachment assay; Low attachment activity
B16-F10 [2] = experiment: Antimetastatic activity against HT1080 and B16F10 cells in cell attachment assay; Moderate attachment activity
How it was run: (§1)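 Peptide dissolved in water with a drop of acetic acid and dried overnight onto culture wells (amount given is quantity dried on plastic). Wells blocked with EMEM/3% BSA 30 min at 37 °C, then EMEM/0.02% BSA. HT-1080 or B16F10 cells (4 × 10⁴) added, 1 h at 37 °C, 5% CO₂. PBS wash; attached cells fixed, stained and counted (eight fields/well) or trypsinized and Coulter-counted; duplicate wells, mean ± SD.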

B16-F10 [3] = experiment: Antimetastatic activity against HT1080 and B16F10 cells in cell attachment assay; high attachment activity with about 70% of cells attached
B16-F10 [4] = experiment: Antimetastatic activity against HT1080 and B16F10 cells in cell attachment assay; low attachment activity
B16-F10 [5] = experiment: Antimetastatic activity against HT1080 and B16F10 cells in cell attachment assay; high, but not maximal, attachment activity; how it was run: as §1
B16-F10 [6] = experiment: Antimetastatic activity against HT1080 and B16F10 cells in cell attachment assay; Moderat attachment activity; how it was run: as §1
B16-F10 [7] = experiment: Antimetastatic activity against HT1080 and B16F10 cells in cell attachment assay; moderate attachment activity; how it was run: as §1

H-FIGSR-NH2
Activity (B16-F10 [1]): Low attachment activity

CC[C@H](C)[C@H](NC(=O)[C@H](N)Cc1ccc(O)cc1)C(=O)NCC(=O)N[C@@H](CO)C(=O)N[C@@H](CCCN=C(N)N)C(N)=O
Activity (B16-F10 [1]): Low attachment activity

CC[C@H](C)[C@H](NC(=O)[C@@H](N)Cc1ccc(F)cc1)C(=O)NCC(=O)N[C@@H](CO)C(=O)N[C@@H](CCCN=C(N)N)C(N)=O (H-[Phe(4-F)]IGSR-NH2)
Activity (B16-F10 [2]): Moderate attachment activity

CC[C@H](C)[C@H](NC(=O)[C@@H](N)Cc1ccc(O)cc1)C(=O)NCC(=O)N[C@@H](CO)C(=O)N[C@@H](CCCN=C(N)N)C(N)=O
Activity (B16-F10 [1]): Low attachment activity

CC[C@H](C)[C@H](NC(=O)[C@H](N)Cc1ccc(O)cc1)C(=O)NCC(=O)N[C@@H](CO)C(=O)N[C@@H](CCCN=C(N)N)C(=O)O [LAMININ]
Activity (B16-F10 [3]): high attachment activity with about 70% of cells attached

CC[C@H](C)[C@@H](CNCC(=O)N[C@@H](CO)C(=O)N[C@@H](CCCN=C(N)N)C(N)=O)NC(=O)[C@@H](N)Cc1ccc(O)cc1
Activity (B16-F10 [4]): low attachment activity

CC[C@H](C)[C@H](NC(=O)[C@@H](N)Cc1ccc(N)cc1)C(=O)NCC(=O)N[C@@H](CO)C(=O)N[C@@H](CCCN=C(N)N)C(N)=O (H-[Phe(4-NH2)]IGSR-NH2)
Activity (B16-F10 [5]): high, but not maximal, attachment activity

CC[C@H](C)[C@H](NC[C@@H](N)Cc1ccc(O)cc1)C(=O)NCC(=O)N[C@@H](CO)C(=O)N[C@@H](CCCN=C(N)N)C(N)=O
Activity (B16-F10 [6]): Moderat attachment activity

CC[C@H](C)[C@@H](C(=O)NCC(=O)N[C@@H](CO)C(=O)N[C@@H](CCCN=C(N)N)C(N)=O)N(C=O)C[C@@H](N)Cc1ccc(O)cc1
Activity (B16-F10 [7]): moderate attachment activity

H-CYIGSRYIGSRYIGSR-NH2
Activity (B16-F10 [3]): high attachment activity with about 70% of cells attached

CC[C@H](C)[C@H](NC(=O)[C@@H](N)Cc1ccc(O)cc1)C(=O)NCCN[C@@H](CO)C(=O)N[C@@H](CCCN=C(N)N)C(N)=O
Activity (B16-F10 [4]): low attachment activity

CC[C@H](C)[C@H](NC(=O)[C@@H](N)Cc1ccc(O)cc1)C(=O)NCC(=O)N[C@@H](CO)CN[C@@H](CCCN=C(N)N)C(N)=O
Activity (B16-F10 [1]): Low attachment activity
